Assay results taken from ChEMBL document CHEMBL3044563, “Alternethanoxins A and B, polycyclic ethanones produced by Alternaria sonchi , potential mycoherbicides for Sonchus arvensis biocontrol” (2009).
The source made the active and inactive calls. No cut-off for these calls is given here.

Legend:
Amaranthus retroflexus = test: Phytotoxicity against Amaranthus rethroflexus assessed as necrotic lesion diameter at 2 mg/mL at 24 degC measured after 2 days by leaf disk-puncture assay; type: functional
How it was run: (§1)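 Plants were raised in a greenhouse from underground shoot pieces or seeds. 10 mm disks were cut with a cork borer from well-expanded leaves, laid on moist filter paper and punctured centrally with a needle. Compound was predissolved in EtOH and diluted with water (final 5% v/v EtOH), and a 10 μL droplet was applied. Disks were incubated at 24 °C under a 12 h photoperiod, and necrotic lesion diameter (mm) was measured after 2 days.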

Saccharomyces cerevisiae = test: Antifungal activity against Saccharomyces cerevisiae at 100 ug/disk; type: functional, organism-based
How it was run: (§2)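 Test organisms were S. cerevisiae (antifungal) and X. campestris, E. coli and B. subtilis (antibacterial). Compound applied to a disk at 100 μg per disk, following a previously described disk method.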

Escherichia coli = test: Antibacterial activity against Escherichia coli at 100 ug/disk; type: functional, organism-based; how it was run: as §2
Xanthomonas campestris = test: Antibacterial activity against Xanthomonas campestris at 100 ug/disk; type: functional, organism-based; how it was run: as §2
Bacillus subtilis = test: Antibacterial activity against Bacillus subtilis at 100 ug/disk; type: functional, organism-based; how it was run: as §2
Phleum pratense = test: Phytotoxicity against Phleum pratense (timothy grass) assessed as necrotic lesion diameter at 2 mg/mL at 24 degC measured after 2 days by leaf disk-puncture assay; type: functional; how it was run: as §1
Elymus repens = test: Phytotoxicity against Elymus repens (couch grass) assessed as necrotic lesion diameter at 2 mg/mL at 24 degC measured after 2 days by leaf disk-puncture assay; type: functional; how it was run: as §1
Aegopodium podagraria = test: Phytotoxicity against Aegopodium podagraria (bishop's weed) assessed as necrotic lesion diameter at 2 mg/mL at 24 degC measured after 2 days by leaf disk-puncture assay; type: functional; how it was run: as §1
Convolvulus arvensis = test: Phytotoxicity against Convolvulus arvensis assessed as necrotic lesion diameter at 2 mg/mL at 24 degC measured after 2 days by leaf disk-puncture assay; type: functional; how it was run: as §1
Taraxacum officinale = test: Phytotoxicity against Taraxacum officinale (dandelion) assessed as necrotic lesion diameter at 2 mg/mL at 24 degC measured after 2 days by leaf disk-puncture assay; type: functional; how it was run: as §1
Calendula officinalis = test: Phytotoxicity against Calendula officinalis assessed as necrotic lesion diameter at 2 mg/mL at 24 degC measured after 2 days by leaf disk-puncture assay; type: functional; how it was run: as §1
Cirsium arvense = test: Phytotoxicity against Cirsium arvense (Canada thistle) assessed as necrotic lesion diameter at 2 mg/mL at 24 degC measured after 2 days by leaf disk-puncture assay; type: functional; how it was run: as §1
Sonchus arvensis [1] = test: Phytotoxicity against Sonchus arvensis (field sow-thistle) assessed as necrotic lesion diameter at 4 mg/mL at 24 degC measured after 2 days by leaf disk-puncture assay; type: functional; how it was run: as §1
Sonchus arvensis [2] = test: Phytotoxicity against Sonchus arvensis (field sow-thistle) assessed as necrotic lesions at 2 mg/mL at 24 degC measured after 2 days by leaf disk-puncture assay; type: functional; how it was run: as §1
Sonchus arvensis [3] = test: Phytotoxicity against Sonchus arvensis (field sow-thistle) assessed as necrotic lesions at 1 mg/mL at 24 degC measured after 2 days by leaf disk-puncture assay; type: functional; how it was run: as §1

| SMILES | Activity (Amaranthus retroflexus) | Activity (Saccharomyces cerevisiae) | Activity (Escherichia coli) | Activity (Xanthomonas campestris) | Activity (Bacillus subtilis) | Activity (Phleum pratense) | Activity (Elymus repens) | Activity (Aegopodium podagraria) | Activity (Convolvulus arvensis) | Activity (Taraxacum officinale) | Activity (Calendula officinalis) | Activity (Cirsium arvense) | Activity (Sonchus arvensis [1]) | Activity (Sonchus arvensis [2]) | Activity (Sonchus arvensis [3]) |
| --- | --- | --- | --- | --- | --- | --- | --- | --- | --- | --- | --- | --- | --- | --- | --- |
| COc1ccc2oc3c(C(C)=O)cc(O)c4c3c2c1[C@@H](O)O4 [ALTERNETHANOXIN B] | 1 mm | inactive | inactive | inactive | inactive | 1 mm | 1 mm | 1 mm | 1 mm | 1 mm | 1 mm | 1 mm | 2 mm | Active | – |
| COc1cccc2c1[C@H](O)Oc1c(O)cc(C(C)=O)c(O)c1-2 [ALTERNETHANOXIN A] | 1 mm | inactive | inactive | inactive | inactive | 1 mm | 1 mm | 1 mm | 1 mm | 1 mm | 1 mm | 1 mm | 4 mm | – | Active |
